Results of several laboratories.
Medium: plasma

COc1ccc2nccc(N3CCc4c(cc(Cn5ccnc5)cc4-c4cn(C)nc4C(F)(F)F)C3=O)c2c1 — bioavailability (male CD-1 mouse; oral, 50 mg/kg): 110%
COc1nc(-c2cc(C)c(N[C@@H](C)c3ccc(F)cc3)nn2)ccc1-n1cnc(C)c1 — bioavailability (male CD-1 mouse; oral, 5 mg/kg, single dose): 63.1%
CN[C@@H](C)C(=O)N[C@H]1CN(C(=O)CC(C)C)CC[C@H]2CC[C@@H](C(=O)NC(c3ccccc3)c3ccccc3)N2C1=O — bioavailability (SCID mouse; oral, 100 mg/kg, tumour-bearing): 42.7%
CCc1cc(C(=O)NC)c2nccc(N3CCc4c(cc(Cn5ccnc5)cc4-c4cn(C)nc4C(F)(F)F)C3=O)c2c1 — bioavailability (male CD-1 mouse; oral, 150 mg/kg): 252%
N[C@@H](CSSC[C@H](N)C(=O)O)C(=O)O — bioavailability (Kunming mouse; oral, 25 mg/kg): 18.6%
N#Cc1ccc(/C=C/c2nc3ccccc3c(=O)n2-c2cccc(C(=O)O)c2)cc1 — bioavailability (mouse; oral, 10 mg/kg, single dose): 50%
CCCCCCCC(=O)N[C@H](CN1CCCC1)[C@H](O)c1ccc2c(c1)OCCO2 — bioavailability (CD-1 mouse; oral, 10 mg/kg): < 1%
COc1cc(N2CCN(C)CC2)ccc1Nc1ncc2c(n1)N(C)c1ccccc1C(=O)N2CC(F)(F)F — bioavailability (male Swiss mouse; oral, 10 mg/kg): 81%
Cc1ccc2cncc(N3CCc4c(cc(Cn5ccnc5)cc4-c4cn(C)nc4C(F)(F)F)C3=O)c2c1 — bioavailability (male CD-1 mouse; oral, 50 mg/kg): 56%
CC[C@H](C)[C@@H]1NC(=O)[C@@](C)(NC(=O)[C@H](CCCNC(=N)N)NC(=O)[C@H](CC(C)C)NC(=O)[C@@H](NC(=O)[C@H](CCC(N)=O)NC(=O)[C@H](CC(C)C)NC(C)=O)[C@@H](C)O)CCCC=CCCC[C@@](C)(C(=O)N[C@@H](CC(C)C)C(=O)N[C@@H](Cc2ccc3ccccc3c2)C(N)=O)NC(=O)[C@H](CCCNC(=N)N)NC(=O)[C@H](CCC(N)=O)NC1=O — bioavailability (male BALB/c mouse; intramuscular, 5 mg/kg): 20.6%
CCc1cc(OC)c2nccc(N3CCc4c(cc(Cn5ccnc5)cc4-c4cn(C)nc4C(F)(F)F)C3=O)c2c1 — bioavailability (male CD-1 mouse; oral, 150 mg/kg): 135%
C=CC(=O)N1CC2CC(n3nc(-c4ccc(C(=O)Nc5ccccn5)cc4)c4c(N)ncnc43)CC2C1 (centres unmarked) — bioavailability (male BALB/c mouse; oral, 3 mg/kg): 47%
Cc1c(C(=O)Nc2ccc(F)c(Cl)c2)sc(N)c1C(N)=O — bioavailability (male CD-1 mouse; oral, 10 mg/kg): 46%
N#C[C@@]1(c2ccc3c(N)ncnn23)O[C@H](CO)[C@@H](O)[C@H]1O — bioavailability (male CD-1 mouse; oral, 10 mg/kg): 57%
OC[C@H]1O[C@@H](c2ccc(Cl)c(Cc3ccc(O[C@H]4CCOC4)cc3)c2)[C@H](O)[C@@H](O)[C@@H]1O — bioavailability (CD-1 mouse; oral, 10 mg/kg): 25.6%
O=[N+]([O-])c1cccc2[nH]c(CNc3nc(N4CCOCC4)nc4c3ncn4-c3ccsc3)nc12 — bioavailability (mouse; intravenous, 1 mg/kg): 0%
CC(C)c1cnn2c(NCc3ccccc3)cc(NC[C@H]3CCNC[C@@H]3O)nc12 — bioavailability (male CD-1 mouse; oral, 10 mg/kg): 30%
CC(C)(NC(=O)O[C@@H]1CN2CCC1CC2)c1csc(-c2ccc(F)cc2)n1 — bioavailability (CD-1 mouse; oral, 10 mg/kg): 74%
COc1nc2[nH]c(C(F)(F)F)nc2nc1Nc1ccc(OC(F)(F)F)cc1F — bioavailability (C57BL/6 mouse; oral, 10 mg/kg): 21%
CCc1ccc(Cc2cc([C@@H]3O[C@H](CO)[C@@H](O)[C@H](O)[C@H]3O)cc3c2CCC3)cc1 — bioavailability (male C57BL/6 mouse; oral, 0.3 mg/kg): > 100%
CCN1CC(=O)NC(CC(C)C)C(=O)N(C)C(C)C(=O)NC(CC(C)C)C(=O)N2CCCC2C(=O)N(CC2CCOCC2)CC(=O)NC(CC(C)C)C(=O)N(C)C(C)C(=O)NC(C)C(=O)N2CCCC2C1=O (centres unmarked) — bioavailability (mouse; oral, 200 mg/kg): 50%
Oc1ccc(C(c2ccc(O)cc2)(C(F)(F)F)C(F)(F)F)cc1 — bioavailability (mouse; oral, 34 mg/kg, single dose): 3 to 6%
Cc1nc2ccccc2n1Cc1ccc(C(=O)NO)cc1F — bioavailability (male CD-1 mouse; oral, 30 mg/kg): ~21%
Oc1ccc(-c2nc(-c3ccc(Oc4ccc(C(F)(F)F)cc4)cc3)no2)cc1 — bioavailability (female CD-1 mouse; oral, 50 mg/kg): 100%
COc1cc(OC)c2nccc(N3CCc4c(cc(Cn5ccnc5)cc4-c4cn(C)nc4C(F)(F)F)C3=O)c2c1 — bioavailability (male CD-1 mouse; oral, 50 mg/kg): 452%
CSc1cc(Oc2ccnc3[nH]c(=O)cnc23)ccc1NC(=O)Nc1cc(C(C)(C)C)nn1-c1ccccc1 — bioavailability (BALB/c mouse; oral, 10 mg/kg): 58%
